The record followed here is ChEMBL document CHEMBL3792364, “Identification and biological activity of 6-alkyl-substituted 3-methyl-pyridine-2-carbonyl amino dimethyl-benzoic acid EP4 antagonists” (Bioorg Med Chem Lett, 2016).

A word on the IC50: it is the concentration needed to halve the response being measured.

Activity calls are given as the source filed them. The rule behind the calls is not given here.

Experiment [1] deals with Rattus norvegicus. The experiment is described as follows: Antiinflammatory activity in rat adjuvant induced arthritis model assessed as suppression of Mycobacterium tuberculosis H37 RA induced paw swelling at 10 mg/kg measured from day 11 to 15 relative to vehicle control. The class given is functional, organism-based. The gist of the method: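 Rat adjuvant-induced arthritis: paw widths measured, then 0.25 mg adjuvant (Mycobacterium tuberculosis H37 RA) in 100 µl mineral oil given intradermally at tail base (day 0). On day 11, width of both paws was re-measured as percent change from day 0, and rats were randomized on this and body weight before dosing. Rats were euthanized day 15 without further dosing and paw width measured.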

Experiment [2] concerns Rattus norvegicus. The experiment is described as follows: Antiinflammatory activity in rat MIA model assessed as inhibition of differential weight bearing at 5 mg/kg, po measured 30 mins post dose by incapacitance test. Format: functional, organism-based. In outline:
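MIA 0.3 mg in 50 µL saline injected into right knee and saline into left knee of rats on day 0. Day 12: randomized, single oral dose in 10% acacia in water plus 0.05% antifoam at 0.3–10 mg/kg, with diclofenac 5 mg/kg. Hind-limb weight distribution measured by incapacitance tester 30 min post dose. n = 5/group, Dunnett's test versus vehicle.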

Experiment [3] concerns the target T1, Prostaglandin E2 receptor EP4 subtype (Homo sapiens, UniProt P35408). The experiment in a line: Antagonist activity against human EP4 expressed in HEK293 cells assessed as inhibition of PGE2-stimulated production of cAMP incubated for 20 mins by HTRF assay. Format: functional, cell-based. For orientation: TR-FRET usually uses a lanthanide donor and a delayed reading to cut background.

Experiment [4] deals with T1, Prostaglandin E2 receptor EP4 subtype. The experiment is described as follows: Antagonist activity against EP4 in human whole blood assessed as reversal of PGE2-mediated suppression of LPS-induced TNF-alpha production preincubated for 30 mins followed by LPS stimulation measured after 20 to 24 hrs by enzyme immunoassay. Format: tissue-based. In outline: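 Pooled blood from donors free of NSAIDs or celecoxib for 48 h and of glucocorticoids for 2 weeks. Blood pretreated 30 min at 37 °C, 5% CO2 with compound in DMSO (7-point curve, triplicate). LPS […] ± 10 nM PGE2 (final) added, then incubated 20–24 h. Plasma TNFα read at A450-A650. IC50 from sigmoidal nonlinear fit; geometric mean of independent runs.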

T1 sequence (P35408 whole entry): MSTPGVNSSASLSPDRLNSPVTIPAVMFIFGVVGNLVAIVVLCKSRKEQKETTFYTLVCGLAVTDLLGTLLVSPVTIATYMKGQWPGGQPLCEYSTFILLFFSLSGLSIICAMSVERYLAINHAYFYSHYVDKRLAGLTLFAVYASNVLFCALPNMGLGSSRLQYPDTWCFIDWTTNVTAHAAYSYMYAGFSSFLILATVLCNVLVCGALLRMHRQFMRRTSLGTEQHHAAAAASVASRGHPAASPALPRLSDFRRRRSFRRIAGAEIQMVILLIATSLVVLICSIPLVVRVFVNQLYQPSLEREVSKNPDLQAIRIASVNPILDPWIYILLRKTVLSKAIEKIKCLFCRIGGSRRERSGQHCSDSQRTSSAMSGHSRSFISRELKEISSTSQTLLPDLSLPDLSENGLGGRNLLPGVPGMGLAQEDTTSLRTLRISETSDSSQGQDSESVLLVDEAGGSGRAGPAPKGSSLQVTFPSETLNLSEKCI

`O=C(O)Cc1ccccc1Nc1c(Cl)cccc1Cl`: the outcome with Rattus norvegicus [1] and with Rattus norvegicus [2] was Active. As to `Cc1ccc(N2CCC(C)(O)CC2)nc1C(=O)Nc1c(C)ccc(C(=O)O)c1C`, in experiment [3], the IC50 was determined as 87.9 nM. Take `Cc1ccc(N2CCCC(CO)C2)nc1C(=O)Nc1c(C)cc(C(=O)O)cc1C` (stereo not given): the IC50 is 1450 nM in experiment [4] and 16.5 nM in experiment [3].
